Assays:
[1] = target: T1, Vascular endothelial growth factor A, long form (Homo sapiens, UniProt P15692); experiment: Binding affinity to VEGF by surface plasmon resonance-based solution affinity assay
T1 sequence (P15692 whole entry): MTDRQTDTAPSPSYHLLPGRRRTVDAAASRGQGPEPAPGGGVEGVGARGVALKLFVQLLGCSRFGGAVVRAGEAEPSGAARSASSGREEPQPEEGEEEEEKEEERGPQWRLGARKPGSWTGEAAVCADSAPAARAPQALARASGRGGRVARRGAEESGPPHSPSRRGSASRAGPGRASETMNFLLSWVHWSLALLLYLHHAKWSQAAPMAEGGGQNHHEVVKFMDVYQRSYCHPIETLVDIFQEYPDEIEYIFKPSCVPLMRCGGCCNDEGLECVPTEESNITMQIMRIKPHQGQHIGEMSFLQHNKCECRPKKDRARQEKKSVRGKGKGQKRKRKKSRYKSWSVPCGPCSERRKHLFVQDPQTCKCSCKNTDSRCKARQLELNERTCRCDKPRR
Summary of the method: (§1)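 Dissociation constants (Kd) for ligand binding to FGF-1, FGF-2 and VEGF were determined by an SPR solution affinity assay. Some entries come from a single measurement only.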

[2] = target: Fibroblast growth factor 2 (Homo sapiens, UniProt P09038); experiment: Binding affinity to FGF2 by surface plasmon resonance-based solution affinity assay; summary of the method: as §1
[3] = target: Fibroblast growth factor 1 (Homo sapiens, UniProt P05230); experiment: Binding affinity to FGF1 by surface plasmon resonance-based solution affinity assay; summary of the method: as §1
Chain of Fibroblast growth factor 1 (P05230 whole entry): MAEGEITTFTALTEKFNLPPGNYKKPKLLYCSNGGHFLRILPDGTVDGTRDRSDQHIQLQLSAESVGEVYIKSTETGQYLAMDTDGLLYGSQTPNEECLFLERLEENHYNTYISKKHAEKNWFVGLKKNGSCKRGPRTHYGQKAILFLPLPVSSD

Chain of Fibroblast growth factor 2 (P09038 143-288 limits assumed): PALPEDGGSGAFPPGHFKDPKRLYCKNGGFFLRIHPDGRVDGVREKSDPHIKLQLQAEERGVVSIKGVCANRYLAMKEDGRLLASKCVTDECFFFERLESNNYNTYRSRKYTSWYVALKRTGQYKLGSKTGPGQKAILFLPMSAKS

SMILES | Kd [1] [µM] | Kd [2] [µM] | Kd [3] [µM]
CC(=O)N(CC(=O)NCCO[C@H]1O[C@H](COS(=O)(=O)O)[C@@H](OS(=O)(=O)O)[C@H](OS(=O)(=O)O)[C@@H]1OS(=O)(=O)O)c1ccccc1 | 402 | 240 | 97
CO[C@H]1O[C@H](CNC(=O)CN(C(C)=O)C2CCCCCC2)[C@@H](OS(=O)(=O)O)[C@H](OS(=O)(=O)O)[C@@H]1OS(=O)(=O)O | 3000 | 410 | 370
O=C(CNC(=O)Cc1cccc(Cl)c1)NCCO[C@H]1O[C@H](COS(=O)(=O)O)[C@@H](OS(=O)(=O)O)[C@H](OS(=O)(=O)O)[C@@H]1OS(=O)(=O)O | 91 | 837 | 170
CCCCC1CCC(N(CC(=O)NC[C@H]2O[C@H](OC)[C@@H](OS(=O)(=O)O)[C@@H](OS(=O)(=O)O)[C@@H]2OS(=O)(=O)O)C(C)=O)CC1 (stereo not given in full) | 1000 | 540 | 243
CO[C@H]1O[C@H](CNC(=O)CNC(=O)Cc2cccc(Cl)c2)[C@@H](OS(=O)(=O)O)[C@H](OS(=O)(=O)O)[C@@H]1OS(=O)(=O)O | 45.3 | 430 | 37
CO[C@H]1O[C@H](CN=[N+]=[N-])[C@@H](OS(=O)(=O)O)[C@H](OS(=O)(=O)O)[C@@H]1OS(=O)(=O)O | 630 | 210 | 343
CC(=O)N(CC(=O)NCCO[C@H]1O[C@H](COS(=O)(=O)O)[C@@H](OS(=O)(=O)O)[C@H](OS(=O)(=O)O)[C@@H]1OS(=O)(=O)O)Cc1ccccc1 | 76.6 | 287 | 25
CO[C@H]1O[C@H](CNC(=O)CN(C(C)=O)C2CCCCCCCCCCC2)[C@@H](OS(=O)(=O)O)[C@H](OS(=O)(=O)O)[C@@H]1OS(=O)(=O)O | 1200 | 480 | 265
CO[C@H]1O[C@H](CNC(=O)CN(C(C)=O)C2CCCCC2)[C@@H](OS(=O)(=O)O)[C@H](OS(=O)(=O)O)[C@@H]1OS(=O)(=O)O | 1700 | 413 | 310
CO[C@H]1O[C@H](CNC(=O)CN(Cc2ccccc2)C(C)=O)[C@@H](OS(=O)(=O)O)[C@H](OS(=O)(=O)O)[C@@H]1OS(=O)(=O)O | 77 | 192 | 140
CO[C@H]1O[C@H](CNC(=O)CN(CCc2ccccc2)C(C)=O)[C@@H](OS(=O)(=O)O)[C@H](OS(=O)(=O)O)[C@@H]1OS(=O)(=O)O | 109 | 680 | 224
CC(=O)N(CCc1ccccc1)CC(=O)NCCO[C@H]1O[C@H](COS(=O)(=O)O)[C@@H](OS(=O)(=O)O)[C@H](OS(=O)(=O)O)[C@@H]1OS(=O)(=O)O | 29 | 113 | 11.8
CO[C@H]1O[C@H](CNC(=O)CN(C(C)=O)c2ccccc2)[C@@H](OS(=O)(=O)O)[C@H](OS(=O)(=O)O)[C@@H]1OS(=O)(=O)O | 76 | 480 | 196
CO[C@H]1O[C@H](COS(=O)(=O)O)[C@@H](OS(=O)(=O)O)[C@H](OS(=O)(=O)O)[C@@H]1OS(=O)(=O)O | 198 |  | 

Next, values leading:

Kd [1] [µM] | Kd [2] [µM] | Kd [3] [µM] | SMILES
512 |  | 174 | CCN(CC(=O)NC[C@H]1O[C@H](OC)[C@@H](OS(=O)(=O)O)[C@@H](OS(=O)(=O)O)[C@@H]1OS(=O)(=O)O)C(=O)COS(=O)(=O)O
81 | 400 | 500 | CCN(CC(=O)NC[C@H]1O[C@H](OC)[C@@H](OS(=O)(=O)O)[C@@H](OS(=O)(=O)O)[C@@H]1OS(=O)(=O)O)C(=O)CCCc1ccccc1
596 |  |  | CCN(CC(=O)NC[C@H]1O[C@H](OC)[C@@H](OS(=O)(=O)O)[C@@H](OS(=O)(=O)O)[C@@H]1OS(=O)(=O)O)C(=O)CCc1ccccc1
545 | 240 | 111 | CCN(CC(=O)NC[C@H]1O[C@H](OC)[C@@H](OS(=O)(=O)O)[C@@H](OS(=O)(=O)O)[C@@H]1OS(=O)(=O)O)C(=O)CCCCCCCCCOS(=O)(=O)O
81 | 188 | 44 | CCN(CC(=O)NCCO[C@H]1O[C@H](COS(=O)(=O)O)[C@@H](OS(=O)(=O)O)[C@H](OS(=O)(=O)O)[C@@H]1OS(=O)(=O)O)C(=O)CCCCC(=O)O
280 | 240 | 95 | CO[C@H]1O[C@H](CNC(=O)CN(CCOS(=O)(=O)O)C(C)=O)[C@@H](OS(=O)(=O)O)[C@H](OS(=O)(=O)O)[C@@H]1OS(=O)(=O)O
207 | 291 | 338 | CCN(CC(=O)NC[C@H]1O[C@H](OC)[C@@H](OS(=O)(=O)O)[C@@H](OS(=O)(=O)O)[C@@H]1OS(=O)(=O)O)C(=O)CCC(=O)O
104 | 480 | 160 | CCN(CC(=O)NC[C@H]1O[C@H](OC)[C@@H](OS(=O)(=O)O)[C@@H](OS(=O)(=O)O)[C@@H]1OS(=O)(=O)O)C(=O)CCCCC(=O)O
1100 | 480 | 366 | CCN(CC(=O)NC[C@H]1O[C@H](OC)[C@@H](OS(=O)(=O)O)[C@@H](OS(=O)(=O)O)[C@@H]1OS(=O)(=O)O)C(=O)c1ccccc1
40 | 122 | 43 | CCN(CC(=O)NCCO[C@H]1O[C@H](COS(=O)(=O)O)[C@@H](OS(=O)(=O)O)[C@H](OS(=O)(=O)O)[C@@H]1OS(=O)(=O)O)C(=O)CCC(=O)O
50 | 157 | 20 | CCN(CC(=O)NCCO[C@H]1O[C@H](COS(=O)(=O)O)[C@@H](OS(=O)(=O)O)[C@H](OS(=O)(=O)O)[C@@H]1OS(=O)(=O)O)C(=O)CCCCCCCCCOS(=O)(=O)O

Reference: ChEMBL document CHEMBL2086261, “A focused sulfated glycoconjugate Ugi library for probing heparan sulfate-binding angiogenic growth factors” (Bioorg Med Chem Lett, 2012)
